PubChem BioAssay
Values without a mark were called inactive. Records with an inconclusive call do not appear. The source made the active and inactive calls.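 Rule for the calls, unless noted: active = growth inhibition above 25% in both replicates, a cutoff set 3 SD above the mean; inconclusive = above 25% in only one replicate; inactive = the rest.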

How the values were obtained:
[1] = OD615 S. cerevisiae growth inhibition, permissive medium, pilot counter-assay, permissive growth control for S. cerevisiae lifespan shortening project (AID 705); settings: OD615, 24 h, at 10 µM, stronger effect = higher value
Method in brief: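 assay system = Saccharomyces cerevisiae strain carrying genetically modified DeaD replicative-lifespan system | technique = absorbance (optical density) at 615 nm | buffer or medium = permissive raffinose/galactose medium | timing = cells pre-grown 4 h, then 24 h compound exposure, 30 °C humidified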

[2] = Restrictive medium S. cerevisiae growth inhibition, OD615, pilot screen of yeast lifespan reduction project, restrictive growth control (AID 706;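 active = growth inhibition above a set limit, 3 SD over mean compound inhibition, in both replicates, cut at about 43% in these data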;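 note: modified DeaD lifespan yeast strain shifted to restrictive glucose medium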); settings: OD615, 48 h, at 10 µM, stronger effect = higher value
Method in brief: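 System: modified S. cerevisiae. Buffer or medium: CSMM-D glucose medium. Incubation: 4 h pre-growth plus 48 h compound exposure, 30 °C. Detection: absorbance (optical density) measured at 615 nm.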

[3] = viability gain of MRP-1-high H69AR cells under doxorubicin, pilot screen, MRP-1 activator project, CellTiter-Glo, duplicate (AID 807;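 active = viability increase at or above a cutoff of the median across tested compounds plus 3 SD, cut at about 8.5% in these data, passing the limit was not always enough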;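 note: compound pretreatment 18-22 h then 72 h combined with doxorubicin; 0% = doxorubicin alone and 100% = vehicle without doxorubicin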); settings: H69AR viability with doxorubicin, CellTiter-Glo luminescence; at 10 µM; stronger effect = higher value
[4] = growth suppression of beta-catenin knockout HCT116, pilot screen, human colon tumor cells (AID 823;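 active = cell viability at or below a set limit in both duplicate runs, the limit being the all-compound median minus 4 SD, cut at about 23% in these data, passing the limit was not always enough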;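 note: 0% = wells killed by 20 µM Hyamine and 100% = untreated DMSO cell wells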); settings: CellTiter-Glo, 60 h, at 10 µM, stronger effect = lower value
[5] = growth suppression of PTEN-deleted HCT116, pilot screen, cell-based, HCT116 clonal line, CellTiter-Glo (AID 824;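 active = viability at or below 27.92% in each of two runs, the all-compound median minus 4 SD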;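 note: 0% = 20 µM Hyamine control and 100% = vehicle cell control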); settings: 60 h, at 10 µM, stronger effect = lower value
[6] = inhibitors of the yeast RAM network, pilot screen, dse1pr::URA3 reporter, 5-FOA selection (AID 869;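 active = inhibition over a set limit, the all-compound mean plus 3 SD, in both replicate runs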;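 note: 0% = DMSO wells with no growth and 100% = 10 µM 1-NA-PP1 with full growth; RAM network block rescues cells from 5-FOA so hits raise OD615 growth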); settings: S. cerevisiae dse1pr::URA3 5-FOA growth, OD615, 2 d; at 10 µM; stronger effect = higher value; strain carries analog-sensitive mutant Cbk1 kinase
[7] = RAM signaling pathway blockade in yeast – S. cerevisiae, Pdr1DBD-CYC8 efflux-inhibited sensitized strain, primary screen (AID 1298;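 active = RAM network inhibition above 8.4% in each of two replicates, 3 SD over the compound average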;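 note: 0% = DMSO untreated cells without growth and 100% = 10 µM 1-NA-PP1 full growth; higher means more yeast growth rescued from 5-FOA killing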); settings: S. cerevisiae cbk1-as DSE1-URA3 strain, 5-FOA growth OD615, 2 d; at 50 µM; stronger effect = higher value

SMILES: CCOC(=O)c1cn(-c2ccccc2)nc1-c1cccnc1
- growth inhibition [1]: -13.6%
- growth inhibition [2]: -8.75%
- viability increase [3]: -3.34%
- viability [4]: 106%
- viability [5]: 93.5%
- inhibition [6]: 1.63%
- RAM network inhibition [7]: 7.28%

SMILES: O=C(C1CC(c2ccc(F)cc2)=NO1)N1CCc2ccccc2C1 (configuration not stated)
- growth inhibition [1]: 1.34%
- growth inhibition [2]: -7.89%
- viability increase [3]: 0.59%
- viability [4]: 101%
- viability [5]: 99.5%
- inhibition [6]: 1.91%
- RAM network inhibition [7]: 7.63%

SMILES: Cc1nc2sc(C(c3ccco3)N3CCN(c4ccc(F)cc4)CC3)c(O)n2n1 (configuration not stated)
- growth inhibition [1]: 0.055%
- growth inhibition [2]: -7.21%
- viability increase [3]: -0.62%
- viability [4]: 107%
- viability [5]: 99.9%
- inhibition [6]: 1.52%
- RAM network inhibition [7]: 3.54%

SMILES: O=C(O)[C@@H](c1ccccc1)N1Cc2ccccc2C1=O
- growth inhibition [1]: 2.66%
- growth inhibition [2]: -13.5%
- viability increase [3]: -0.32%
- viability [4]: 104%
- viability [5]: 96.7%
- inhibition [6]: 1.13%
- RAM network inhibition [7]: 1.56%

SMILES: O=C(Nc1ccc2nc(-c3cccnc3)[nH]c2c1)c1ccco1
- growth inhibition [1]: -2%
- growth inhibition [2]: -20.3%
- viability increase [3]: -2.85%
- viability [4]: 100%
- viability [5]: 97.4%
- inhibition [6]: 0.845%
- RAM network inhibition [7]: 4.67%

SMILES: CN(C(=O)c1ccc(=O)[nH]c1)C1(C(=O)NC2CCCCC2)CCCCC1
- growth inhibition [1]: -7.84%
- growth inhibition [2]: -8.31%
- viability increase [3]: -0.61%
- viability [4]: 95.7%
- viability [5]: 101%
- inhibition [6]: 0.78%
- RAM network inhibition [7]: 1.66%

SMILES: Cc1nn(C)c(C)c1N=Cc1c(O)ccc2ccccc12
- growth inhibition [1]: -25.2%
- growth inhibition [2]: -28.4%
- viability increase [3]: -1.72%
- viability [4]: 105%
- viability [5]: 92.1%
- inhibition [6]: -0.015%
- RAM network inhibition [7]: -0.32%

SMILES: CC(=O)Nc1ccc(NC(=O)c2oc3cc(C)c(C)cc3c2C)cc1
- growth inhibition [1]: -7.1%
- growth inhibition [2]: -17%
- viability increase [3]: -0.82%
- viability [4]: 104%
- viability [5]: 96.4%
- inhibition [6]: 2.38%
- RAM network inhibition [7]: 5.95%

SMILES: CCCCn1c(NC(=O)c2ccccc2)nc2ccccc21
- growth inhibition [1]: 8.39%
- growth inhibition [2]: -7.56%
- viability increase [3]: -3.95%
- viability [4]: 22.1% (active)
- viability [5]: 18.3% (active)
- inhibition [6]: -0.145%
- RAM network inhibition [7]: 3.88%

SMILES: CCN(CC)S(=O)(=O)c1ccc(C2CNC(=O)C2)cc1 (configuration not stated)
- growth inhibition [1]: -6.66%
- growth inhibition [2]: -3.95%
- viability increase [3]: 1.75%
- viability [4]: 106%
- viability [5]: 102%
- inhibition [6]: 1.48%
- RAM network inhibition [7]: -0.31%

SMILES: COc1ccc(OC)c(C2CC(=O)N3CN(c4cccc(Cl)c4C)CSC3=C2C#N)c1 (configuration not stated)
- growth inhibition [1]: 2.17%
- growth inhibition [2]: 13.8%
- viability increase [3]: -5.48%
- viability [4]: 74%
- viability [5]: 72.1%
- inhibition [6]: 1.87%
- RAM network inhibition [7]: 2.07%

SMILES: O=c1cc(-c2c(F)c(F)c(F)c(F)c2F)oc2c(F)c(F)c(F)c(F)c12
- growth inhibition [1]: -8.86%
- growth inhibition [2]: -6.48%
- viability increase [3]: -7%
- viability [4]: 1.3% (active)
- viability [5]: 1.25% (active)
- inhibition [6]: -0.35%
- RAM network inhibition [7]: -1.25%

SMILES: Cc1cc(C)n(-c2nnc(C)n2/N=C/c2cc(Br)ccc2OCc2ccccc2)n1
- growth inhibition [1]: -10.3%
- growth inhibition [2]: 13.9%
- viability increase [3]: -7.71%
- viability [4]: 12.4% (active)
- viability [5]: 8.96% (active)
- inhibition [6]: 0.37%
- RAM network inhibition [7]: -1.07%

SMILES: Cc1ccc2c(c1)N(CCCC(=O)NCc1cccnc1)C(=O)CO2
- growth inhibition [1]: -13.3%
- growth inhibition [2]: -16.3%
- viability increase [3]: 0.96%
- viability [4]: 95.6%
- viability [5]: 99.1%
- inhibition [6]: -0.1%
- RAM network inhibition [7]: 0.98%

SMILES: CCn1c(COc2cccc3cccnc23)nnc1SCC(=O)O
- growth inhibition [1]: -4.3%
- growth inhibition [2]: 8.66%
- viability increase [3]: -0.53%
- viability [4]: 95.5%
- viability [5]: 91.5%
- inhibition [6]: 2.12%
- RAM network inhibition [7]: 0.05%

SMILES: C(=C\c1ccccc1)/CSc1nnc(-c2cccnc2)o1
- growth inhibition [1]: 8.71%
- growth inhibition [2]: 32.7%
- viability increase [3]: 0.3%
- viability [4]: 99.9%
- viability [5]: 93.1%
- inhibition [6]: 0.04%
- RAM network inhibition [7]: 0.25%

SMILES: CCOC(=O)Nc1cc(C)c(Cl)cc1OC
- growth inhibition [1]: -8.55%
- growth inhibition [2]: -0.98%
- viability increase [3]: -2.98%
- viability [4]: 84.5%
- viability [5]: 75.7%
- inhibition [6]: 2.17%
- RAM network inhibition [7]: 5.3%

SMILES: CC(=O)c1ccc(OCC(O)CN2C(C)CCCC2C)cc1 (configuration not stated)
- growth inhibition [1]: -1.28%
- growth inhibition [2]: -5.97%
- viability increase [3]: -0.1%
- viability [4]: 97.8%
- viability [5]: 98.1%
- inhibition [6]: 0.78%
- RAM network inhibition [7]: 1.46%

SMILES: O=C(CSc1nc2ccccc2o1)NCc1ccco1
- growth inhibition [1]: -11.6%
- growth inhibition [2]: -16%
- viability increase [3]: -3.53%
- viability [4]: 102%
- viability [5]: 98%
- inhibition [6]: 0.97%
- RAM network inhibition [7]: 5.5%

SMILES: COc1ccc(OCC(=O)NC2CC(C)(C)NC(C)(C)C2)cc1
- growth inhibition [1]: 4.15%
- growth inhibition [2]: 2.14%
- viability increase [3]: 1.31%
- viability [4]: 103%
- viability [5]: 105%
- inhibition [6]: -0.405%
- RAM network inhibition [7]: 3.43%

SMILES: CCCC(=O)NCCCc1nc2ccccc2n1CCC
- growth inhibition [1]: -2.54%
- growth inhibition [2]: -20.1%
- viability increase [3]: -1.65%
- viability [4]: 102%
- viability [5]: 95.1%
- inhibition [6]: 1.56%
- RAM network inhibition [7]: 3.21%

SMILES: COc1ccc(S(=O)(=O)n2nc(-c3cc(OC)c(OC)c(OC)c3)cc2N)cc1OC
- growth inhibition [1]: -12%
- growth inhibition [2]: 12.7%
- viability increase [3]: -3.64%
- viability [4]: 56.3%
- viability [5]: 74.8%
- inhibition [6]: 0.16%
- RAM network inhibition [7]: 5.52%

SMILES: CCNc1nc(NCC)nc(Oc2ccc(OCC)nn2)n1
- growth inhibition [1]: -15.2%
- growth inhibition [2]: -14.6%
- viability increase [3]: -0.87%
- viability [4]: 88.1%
- viability [5]: 92.2%
- inhibition [6]: 2.82%
- RAM network inhibition [7]: 4.95%

SMILES: Cc1cccc(N(C)S(=O)(=O)c2cccc3nsnc23)c1
- growth inhibition [1]: -12%
- growth inhibition [2]: -17.9%
- viability increase [3]: -4.32%
- viability [4]: 92.5%
- viability [5]: 89%
- inhibition [6]: 0.325%
- RAM network inhibition [7]: 4.78%

SMILES: Cc1cc(Nc2ccc(F)c(Cl)c2)n2nc(C)nc2n1
- growth inhibition [1]: 1.03%
- growth inhibition [2]: 15.8%
- viability increase [3]: -3.61%
- viability [4]: 97.2%
- viability [5]: 92.4%
- inhibition [6]: 1.94%
- RAM network inhibition [7]: 0.68%

SMILES: Cc1ccc(OCC(O)CN2CCN(CC(O)COc3ccc(C)cc3Cl)CC2)c(Cl)c1 (configuration not stated)
- growth inhibition [1]: -5.18%
- growth inhibition [2]: -17.4%
- viability increase [3]: -4.02%
- viability [4]: 77.7%
- viability [5]: 81.8%
- inhibition [6]: 2.03%
- RAM network inhibition [7]: 2.76%

SMILES: C=C(C)Cn1c(CNC(C)=O)nc2ccccc21
- growth inhibition [1]: -12.2%
- growth inhibition [2]: -25.6%
- viability increase [3]: -0.52%
- viability [4]: 108%
- viability [5]: 94.3%
- inhibition [6]: 0.645%
- RAM network inhibition [7]: 3.9%

SMILES: CCOC(=O)Cc1csc(NC(NC(=O)CC)(C(F)(F)F)C(F)(F)F)n1
- growth inhibition [1]: 0.765%
- growth inhibition [2]: -2.19%
- viability increase [3]: -0.75%
- viability [4]: 99.6%
- viability [5]: 96.7%
- inhibition [6]: 3.13%
- RAM network inhibition [7]: 6.43%

SMILES: FC(F)(F)C12CC(c3ccccc3)=NCCN1CCN2 (configuration not stated)
- growth inhibition [1]: -4.15%
- growth inhibition [2]: 4.43%
- viability increase [3]: -1.23%
- viability [4]: 102%
- viability [5]: 97.9%
- inhibition [6]: 1.35%
- RAM network inhibition [7]: -0.53%

SMILES: C=CCn1c(C)nc2c(c1=O)c1nc3ccccc3nc1n2-c1ccc(C)cc1
- growth inhibition [1]: -4.19%
- growth inhibition [2]: -2.97%
- viability increase [3]: -1.62%
- viability [4]: 92.3%
- viability [5]: 82.2%
- inhibition [6]: 1.32%
- RAM network inhibition [7]: 4.86%

SMILES: O=C1C2CCCN2C(c2ccc(F)cc2)N1c1cccc(Cl)c1 (configuration not stated)
- growth inhibition [1]: -1.56%
- growth inhibition [2]: 0.01%
- viability increase [3]: -0.91%
- viability [4]: 102%
- viability [5]: 99.6%
- inhibition [6]: 0.63%
- RAM network inhibition [7]: 2.38%

SMILES: COCCOC(=O)c1c(C)oc2ccc(OCC=C(C)C)cc12
- growth inhibition [1]: -0.275%
- growth inhibition [2]: -6.21%
- viability increase [3]: 3.27%
- viability [4]: 97.8%
- viability [5]: 95%
- inhibition [6]: 0.175%
- RAM network inhibition [7]: 4.81%

SMILES: CCCCN(C(=O)NC(=O)Nc1nc2ccc(OC)cc2s1)S(C)(=O)=O
- growth inhibition [1]: -2.28%
- growth inhibition [2]: -3.95%
- viability increase [3]: -0.44%
- viability [4]: 92.6%
- viability [5]: 103%
- inhibition [6]: -0.04%
- RAM network inhibition [7]: 1.09%

SMILES: CC1Cn2c(nnc2-c2cccc(N)c2)S1 (configuration not stated)
- growth inhibition [1]: 1.06%
- growth inhibition [2]: 14.3%
- viability increase [3]: -1.3%
- viability [4]: 98.7%
- viability [5]: 100%
- inhibition [6]: 1.52%
- RAM network inhibition [7]: 3.44%

SMILES: CCc1cccc(Nc2cc(C)nc3nc(C)nn23)c1
- growth inhibition [1]: -14.3%
- growth inhibition [2]: -3.76%
- viability increase [3]: -3.25%
- viability [4]: 96.7%
- viability [5]: 88.3%
- inhibition [6]: 2.72%
- RAM network inhibition [7]: 2.83%

SMILES: O=C(c1ccc(F)cc1)c1cn[nH]c1-c1ccccc1O
- growth inhibition [1]: -15.3%
- growth inhibition [2]: -15.9%
- viability increase [3]: -1.5%
- viability [4]: 99.5%
- viability [5]: 94.9%
- inhibition [6]: 2.42%
- RAM network inhibition [7]: 4.4%
